ChEMBL document CHEMBL1155359 (Bioorg Med Chem Lett, 2009)

Assays:
hERG (KCNH2) = hERG (KCNH2) (Homo sapiens, UniProt Q12809); experiment: (§1) Inhibition of human ERG in L929 cells at 10 uM by whole cell patch-clamp assay; details: human
Histamine H1 receptor = Histamine H1 receptor (Homo sapiens, UniProt P35367); experiment: Displacement of [3H]pyrilamine from human recombinant histamine H1 receptor expressed in CHO cell by Betaplate scintillation counting; type: cell-based
[1] = molecular target: T1, Voltage-gated inwardly rectifying potassium channel KCNH2 (Homo sapiens, UniProt Q12809); experiment: Inhibition of human ERG in L929 cells by whole cell patch-clamp assay
[2] = molecular target: T1, Voltage-gated inwardly rectifying potassium channel KCNH2; experiment: as §1
Cavia porcellus [3] = experiment: Antihistamine activity in iv dosed Hartley guinea pig assessed as inhibition of histamine-induced bronchoconstriction pretreated before histamine challenge; type: functional
Summary of the method: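 Guinea pig in vivo antihistamine test; potency is reported as an ED50 in mg/kg.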

Cavia porcellus [4] = experiment: Cardiovascular toxicity in iv dosed Hartley guinea pig QTc prolongation after 30 mins by ECG; type: organism-based; details: in vivo, 0.5 h
Summary of the method: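 Guinea pig in vivo QTc test; potency is reported as the minimum effective dose (MED) in mg/kg.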

Cavia porcellus [5] = experiment: Cardiovascular toxicity in Hartley guinea pig assessed as QTc prolongation at 50 mg/kg, iv after 30 mins by ECG; type: organism-based; design: dose 50 mg/kg, route intravenous; details: in vivo, 0.5 h
Cavia porcellus [6] = experiment: Cardiovascular toxicity in Hartley guinea pig assessed as QTc prolongation at 100 mg/kg, iv after 30 mins by ECG; type: organism-based; design: dose 100 mg/kg, route intravenous; details: in vivo, 0.5 h
[7] = L929 cells expressing human ERG

Sequence of hERG (KCNH2) (Q12809 whole entry): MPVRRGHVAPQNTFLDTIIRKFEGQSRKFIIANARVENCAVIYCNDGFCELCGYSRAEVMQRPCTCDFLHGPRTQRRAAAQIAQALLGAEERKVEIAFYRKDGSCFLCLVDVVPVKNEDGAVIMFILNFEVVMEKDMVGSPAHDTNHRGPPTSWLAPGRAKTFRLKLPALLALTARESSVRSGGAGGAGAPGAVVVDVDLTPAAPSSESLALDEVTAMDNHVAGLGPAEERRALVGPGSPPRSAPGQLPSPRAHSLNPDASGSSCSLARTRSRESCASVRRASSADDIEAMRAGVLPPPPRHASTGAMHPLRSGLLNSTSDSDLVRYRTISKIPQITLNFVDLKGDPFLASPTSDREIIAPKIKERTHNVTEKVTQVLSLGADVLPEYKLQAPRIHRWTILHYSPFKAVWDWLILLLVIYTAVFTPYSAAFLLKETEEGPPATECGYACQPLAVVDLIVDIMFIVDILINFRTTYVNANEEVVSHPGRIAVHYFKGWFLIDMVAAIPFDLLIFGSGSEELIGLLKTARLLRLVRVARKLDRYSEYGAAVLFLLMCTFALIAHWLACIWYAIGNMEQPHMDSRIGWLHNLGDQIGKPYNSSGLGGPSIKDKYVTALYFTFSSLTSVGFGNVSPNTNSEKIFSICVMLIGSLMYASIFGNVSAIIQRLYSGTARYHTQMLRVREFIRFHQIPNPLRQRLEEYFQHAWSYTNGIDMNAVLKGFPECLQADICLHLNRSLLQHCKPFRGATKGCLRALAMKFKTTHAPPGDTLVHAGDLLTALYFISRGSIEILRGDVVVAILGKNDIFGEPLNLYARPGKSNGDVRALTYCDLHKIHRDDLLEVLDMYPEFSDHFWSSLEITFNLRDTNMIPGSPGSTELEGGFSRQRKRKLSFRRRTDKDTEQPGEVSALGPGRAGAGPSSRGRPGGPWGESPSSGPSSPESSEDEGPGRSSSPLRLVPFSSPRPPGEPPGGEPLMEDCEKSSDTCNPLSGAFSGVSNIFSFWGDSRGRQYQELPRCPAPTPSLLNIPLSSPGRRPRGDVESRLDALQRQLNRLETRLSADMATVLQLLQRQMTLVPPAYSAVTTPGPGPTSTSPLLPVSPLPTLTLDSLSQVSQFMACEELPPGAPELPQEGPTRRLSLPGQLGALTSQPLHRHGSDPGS
Sequence of Histamine H1 receptor (P35367 whole entry): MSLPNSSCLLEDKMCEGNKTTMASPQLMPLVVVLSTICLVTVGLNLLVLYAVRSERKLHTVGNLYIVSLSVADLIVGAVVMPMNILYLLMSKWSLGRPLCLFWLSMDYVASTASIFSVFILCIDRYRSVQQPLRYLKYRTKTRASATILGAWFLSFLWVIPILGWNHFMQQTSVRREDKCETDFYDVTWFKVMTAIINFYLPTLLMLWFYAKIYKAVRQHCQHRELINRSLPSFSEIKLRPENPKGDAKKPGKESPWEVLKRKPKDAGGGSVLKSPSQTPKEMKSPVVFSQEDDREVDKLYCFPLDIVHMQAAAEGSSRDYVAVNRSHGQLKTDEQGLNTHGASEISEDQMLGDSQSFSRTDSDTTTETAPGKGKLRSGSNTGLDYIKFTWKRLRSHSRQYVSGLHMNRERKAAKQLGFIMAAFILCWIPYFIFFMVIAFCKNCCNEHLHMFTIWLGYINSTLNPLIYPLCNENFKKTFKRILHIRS
T1 sequence (Q12809 whole entry): as the sequence (Q12809 whole entry) above

| Structure (SMILES) | inhibition at 10 µM (hERG (KCNH2); [7]) [%] | Ki (Histamine H1 receptor; read-out: Ki) [nM] | further results |
| --- | --- | --- | --- |
| COC(=O)c1ccc(CCCCN2CCC(C(O)(c3ccccc3)c3ccccc3)CC2)cc1 | 100 | 20 |  |
| O=C(O)c1ccc(CCCCN2CCC(C(O)(c3ccccc3)c3ccccc3)CC2)cc1 |  | 203 | IC50 [1]: 11000 nM; IC50 [2]: 11000 nM; inhibition at 10 µM (hERG (KCNH2); l929): 56%; ED50 (Cavia porcellus [3]): 0.1 mg/kg; MED (Cavia porcellus [4]): Not Active; MED (Cavia porcellus [5]): > 50 mg/kg |
| Cc1ccc(CCCN2CCC(C(O)(c3ccccc3)c3ccccc3)CC2)cc1 |  | 155 |  |
| Cc1ccc(CCCCN2CCC(CO)CC2)cc1 | 54 |  | Ki (Histamine H1 receptor; cho): Not Active |
| Cc1ccc(CCCCC2CCC(C(O)(c3ccccc3)c3ccccc3)CC2)cc1 (stereo not given) | 35 |  | Ki (Histamine H1 receptor; cho): Not Active |
| Cc1ccc(CCCCN2CCCCC2)cc1 | 71 | 3200 |  |
| CC1CCC(CCCCN2CCC(C(O)(c3ccccc3)c3ccccc3)CC2)CC1 (stereo not given) | 85 | 61 |  |
| Cc1ccc(CCCCN2CCC(C(O)(c3ccccc3)c3ccccc3)CC2)cc1 |  | 39 | ED50 (Cavia porcellus [3]): 0.9 mg/kg; MED (Cavia porcellus [4]): 0.1 mg/kg |
| Cc1ccc(CN2CCC(C(O)(c3ccccc3)c3ccccc3)CC2)cc1 | 100 | 16 |  |
| Cc1ccc(CCN2CCC(C(O)(c3ccccc3)c3ccccc3)CC2)cc1 | 100 | 64 |  |
| Cc1ccc(CCCC(=O)N2CCC(C(O)(c3ccccc3)c3ccccc3)CC2)cc1 | 11 |  | Ki (Histamine H1 receptor; cho): Not Active |
| Cc1ccc(CCCCN2CCC(C(O)c3ccccc3)CC2)cc1 (stereo not given) | 97 | 121 |  |
| CC(C)(C(=O)O)c1ccc(C(O)CCCN2CCC(C(O)(c3ccccc3)c3ccccc3)CC2)cc1 (racemic) [FEXOFENADINE] |  |  | ED50 (Cavia porcellus [3]): 0.08 mg/kg; MED (Cavia porcellus [4]): Not Active; MED (Cavia porcellus [6]): > 100 mg/kg |
| CC(C)(C)c1ccc(C(O)CCCN2CCC(C(O)(c3ccccc3)c3ccccc3)CC2)cc1 (racemic) [TERFENADINE] |  |  | ED50 (Cavia porcellus [3]): 0.8 mg/kg; MED (Cavia porcellus [4]): 0.03 mg/kg |
| OC(c1ccccc1)(c1ccccc1)C1CCNCC1 [AZACYCLONOL] |  | 659 |  |
